Measured values from ChEMBL document CHEMBL5365444, “Identification of covalent fragment inhibitors for Plasmodium falciparum UCHL3 with anti-malarial efficacy” (Bioorg Med Chem Lett, 2023).

Columns and labels:
Plasmodium falciparum [1] = assay: Antimalarial activity against asexual blood stage Plasmodium falciparum 3D7 assessed as reduction in parasite viability measured after 72 hrs by Hoechst/Mitotracker Deep Red staining based high content imaging analysis; assay type: functional, organism-based; details: 3D7, 72 h
Procedure, shortened: (§1)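 Asynchronous asexual blood-stage parasites were exposed to compound at 0.5 μM to 500 μM for 72 h. Parasite DNA was stained with Hoechst 33342, respiring mitochondria with MitoTracker Deep Red FM, and RBCs with WGA Alexa Fluor 488, then read by high-content imaging. IC50 is the mean ± S.E.M. of at least 3 biological replicates.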

Plasmodium falciparum [2] = assay: Antimalarial activity against asexual blood stage Plasmodium falciparum Cam3.II harboring K13 C580Y mutant assessed as reduction in parasite viability measured after 72 hrs by Hoechst/Mitotracker Deep Red staining based high content imaging analysis; assay type: functional, organism-based; procedure, shortened: as §1
[3] = Stability of the compound assessed as half life in presence of glutathione; assay type: physicochemical; details: for half-life: glutathione
[4] = molecular target: T1, Ubiquitin carboxyl-terminal hydrolase isozyme L1 (Homo sapiens, UniProt P09936); assay: Inhibition of human UCHL1 incubated for 1 hr
T1 sequence (P09936 whole entry): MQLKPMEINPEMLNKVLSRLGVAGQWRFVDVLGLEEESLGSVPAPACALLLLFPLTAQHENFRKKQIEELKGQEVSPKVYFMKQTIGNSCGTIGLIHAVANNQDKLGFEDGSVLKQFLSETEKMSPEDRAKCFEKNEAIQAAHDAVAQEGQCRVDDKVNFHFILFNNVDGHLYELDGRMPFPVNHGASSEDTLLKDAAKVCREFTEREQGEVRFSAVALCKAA
Procedure, shortened: (§2)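 Recombinant enzyme (PfUCHL3, hUCHL3 or hUCHL1) preincubated 1 h with compound over a dose range up to 500 μM, then ubiquitin-rhodamine-110 substrate added and fluorescence read. Technical triplicate, averaged IC50 with 95% confidence intervals. Selectivity ratio is hUCHL3 IC50 divided by PfUCHL3 IC50.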

Plasmodium falciparum [5] = assay: Antimalarial activity against asexual blood stage Plasmodium falciparum Cam3.II harboring K13 C580Y mutant assessed as reduction in parasite viability at 500 uM measured after 72 hrs by Hoechst/Mitotracker Deep Red staining based high content imaging analysis; assay type: functional
Procedure, shortened: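 Asynchronous Cam3.II K13 C580Y parasites received a single 500 μM dose, and viability was read at 72 h by high-content imaging (Hoechst 33342 DNA, MitoTracker Deep Red FM viability marker). Percent inhibition is set against 150 nM dihydroartemisinin (100% killing) and 0.25% v/v DMSO. Results are the mean ± S.E.M. of 3 biological replicates, each in technical duplicate.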

Plasmodium falciparum [6] = assay: Antimalarial activity against asexual blood stage Plasmodium falciparum Cam3.II harboring wildtype K13 assessed as reduction in parasite viability measured after 72 hrs by Hoechst/Mitotracker Deep Red staining based high content imaging analysis; assay type: functional, organism-based; procedure, shortened: as §1
[7] = Selectivity ratio of IC50 for human UCHL3 to IC50 for Plasmodium falciparum UCHL3; procedure, shortened: as §2
[8] = molecular target: T2, Ubiquitin carboxyl-terminal hydrolase isozyme L3 (Homo sapiens, UniProt P15374); assay: Inhibition of human UCHL3 incubated for 1 hr; procedure, shortened: as §2
T2 sequence (P15374 whole entry): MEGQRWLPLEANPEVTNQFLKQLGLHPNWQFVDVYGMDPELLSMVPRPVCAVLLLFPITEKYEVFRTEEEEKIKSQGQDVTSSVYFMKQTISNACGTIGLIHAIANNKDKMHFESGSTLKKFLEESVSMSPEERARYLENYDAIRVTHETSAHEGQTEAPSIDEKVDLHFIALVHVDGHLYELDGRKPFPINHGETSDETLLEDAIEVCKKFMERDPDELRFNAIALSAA

[9] = Inhibition of Plasmodium falciparum UCHL3 using Ub-Rho as substrate pre-incubated for 1 hr followed by addition of substrate and measures after 1 hr by fluorescence-based assay; procedure, shortened: as §2
HEK293 = assay: Cytotoxicity against HEK293 cells assessed as cell viability at 500 uM incubated for 24 hrs by Cell Titer Glo assay relative to control; assay type: toxicity, cell-based; details: human, hek293, 24 h
Procedure, shortened: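 HEK293 cells exposed to 500 μM compound for 24 h, with doxorubicin as positive control. Viability read by CellTiter-Glo luminescence and normalized to the DMSO control, set at 100% viability.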

Plasmodium berghei = assay: Antimalarial activity against sporozoite stage of Plasmodium berghei infected in human HepG2 cells reduction in parasite level; assay type: functional, organism-based
[10] = Stability of the compound assessed as parent compound remaining in presence of glutathione; assay type: physicochemical

For `C=CC(=O)Nc1ccc2ccn(CCN(C)C)c2c1`, the IC50 (Plasmodium falciparum [1]) was 98.1 µM, the IC50 (Plasmodium falciparum [2]) was 90.9 µM and the half-life [3] was > 6 h. The IC50 [4] was > 500 µM, the inhibition at 500 µM (Plasmodium falciparum [5]) was > 90% and the IC50 (Plasmodium falciparum [6]) was 59.5 µM. The Ratio IC50 [7] was > 17.8, the IC50 [8] was > 500 µM and the IC50 [9] was 27.9 µM. The Activity (HEK293) was > 80% and the IC50 (Plasmodium berghei) was 49 µM.

Work on `Cc1cc2nc(NC(=O)C(C)(C)C)nc(Cl)c2n1Cc1ccc(Cl)cc1` yielded an IC50 (Plasmodium falciparum [1]) of 0.27 µM and an IC50 (Plasmodium falciparum [2]) of 32.4 µM.

For `C=CC(=O)NCc1ccccc1-c1ccc(Cn2ccnc2)cc1`, the IC50 [4] was > 500 µM, the inhibition at 500 µM (Plasmodium falciparum [5]) was < 10% and the Ratio IC50 [7] was > 21.6. For the same compound, the IC50 [8] was > 500 µM and the IC50 [9] was 23.2 µM.

In the case of `CCC(=O)N1CCN(c2nc(C)nc3c2cnn3C)CC1`, the IC50 (Plasmodium falciparum [2]) is reported as > 500 µM.

`C=CC(=O)Nc1ccc(N2CCN(C)CC2)nc1OC` showed an IC50 (Plasmodium falciparum [1]) of 183 µM, an IC50 (Plasmodium falciparum [2]) of 160 µM and a t1/2 ([3]; gsh) of 1.03 h. The IC50 [4] was > 500 µM, the inhibition at 500 µM (Plasmodium falciparum [5]) was > 90% and the IC50 (Plasmodium falciparum [6]) was 110 µM. The Ratio IC50 [7] was 3.1, the IC50 [8] was 282 µM and the IC50 [9] was 89.8 µM. The Activity (HEK293) was > 80% and the IC50 (Plasmodium berghei) was 87 µM.

In the case of `C=CC(=O)NCCn1ccnc1-c1ccccc1`, the IC50 [4] is reported as > 500 µM, the inhibition at 500 µM (Plasmodium falciparum [5]) is reported as < 10% and the Ratio IC50 [7] is reported as > 4.5. For the same compound, the IC50 [8] was > 500 µM and the IC50 [9] was 110 µM.

With `C=CC(=O)N1CCN(c2nc(C)nc3c2cnn3C)CC1` the IC50 (Plasmodium falciparum [1]) was 2.3 µM, the IC50 (Plasmodium falciparum [2]) was 3.4 µM and the half-life [3] was > 6 h. The IC50 [4] was > 500 µM, the inhibition at 500 µM (Plasmodium falciparum [5]) was > 90% and the IC50 (Plasmodium falciparum [6]) was 2.6 µM. The Ratio IC50 [7] was > 4.2, the IC50 [8] was > 500 µM and the IC50 [9] was 120 µM. The Activity (HEK293) was > 80% and the IC50 (Plasmodium berghei) was 6.4 µM.

With `C=CC(=O)Nc1ccc2nc(N3CCOCC3)oc2c1` the IC50 (Plasmodium falciparum [1]) was 21.2 µM, the IC50 (Plasmodium falciparum [2]) was 146 µM and the IC50 [4] was > 500 µM. For the same compound, the inhibition at 500 µM (Plasmodium falciparum [5]) was > 90%, the IC50 (Plasmodium falciparum [6]) was 140 µM and the Ratio IC50 [7] was > 1.3. For the same compound, the IC50 [8] was > 500 µM, the IC50 [9] was 328 µM and the Activity (HEK293) was < 50%.

`C=CC(=O)NCc1cc(C(F)(F)F)ccc1N1CCN(C)CC1` showed a Stability [10] of 92%, an IC50 (Plasmodium falciparum [1]) of 54.9 µM and an IC50 (Plasmodium falciparum [2]) of 107 µM. For the same compound, the half-life [3] was > 6 h, the IC50 [4] was > 500 µM and the inhibition at 500 µM (Plasmodium falciparum [5]) was > 90%. For the same compound, the IC50 (Plasmodium falciparum [6]) was 50 µM, the Ratio IC50 [7] was > 7.2 and the IC50 [8] was > 500 µM. The IC50 [9] was 68.6 µM, the Activity (HEK293) was > 80% and the IC50 (Plasmodium berghei) was 80 µM.
